Results on 43 compounds are retold here after ChEMBL document CHEMBL1142891, “Lead discovery and optimization of T-type calcium channel blockers” (Bioorg Med Chem, 2007).

What all share (format): cell-based
Experiment [1] addresses T1, Voltage-dependent T-type calcium channel subunit alpha-1G (Homo sapiens, UniProt O43497). The experiment in a line: Inhibition of T type calcium channel subunit alpha-1G expressed in HEK293 cells assessed as effect on T-type calcium currents at 10 uM by patch clamp method.
Experiment [2] has as its target T1, Voltage-dependent T-type calcium channel subunit alpha-1G. Nature of the experiment: Inhibition of T type calcium channel subunit alpha-1G expressed in HEK293 cells assessed as effect on T-type calcium currents by patch clamp method. The procedure, abridged:
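Whole-cell patch clamp on HEK293 cells expressing α1G. Electrodes of 3-4 MΩ held internal solution (mM): 130 KCl, 11 EGTA, 5 Mg-ATP, 10 HEPES, pH 7.4. External solution (mM): 140 NaCl, 2 CaCl2, 10 HEPES, 10 glucose, pH 7.4. Currents evoked every 15 s by a 50 ms step from -100 to -30 mV. Read-out was peak current; IC50 from dose-response fits.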

Experiment [3] shares this target. The experiment in a line: Inhibition of T type calcium channel subunit alpha1G expressed in HEK293 cells assessed as effect on KCl-induced increase in intracellular calcium level at 10 uM by FDSS assay. The procedure, abridged:
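HEK293 cells stably co-expressing α1G and Kir2.1 were plated at 40,000 cells/well and used the next day. Loaded 60 min at room temperature with 5 µM fluo3/AM plus 0.001% Pluronic F-127 in HEPES buffer (1.8 mM CaCl2, pH 7.4). Depolarized with 70 mM KCl in buffer containing 10 mM CaCl2; the rise in intracellular Ca2+ was read by fluorescence.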

For experiment [4], the target named is Voltage-dependent T-type calcium channel subunit alpha-1H (Homo sapiens) (UniProt O95180). Nature of the experiment: Inhibition of T type calcium channel subunit alpha-1H expressed in Xenopus oocytes at 100 uM by FDSS assay. The conditions noted are these: Oocyte.

Structures are written as SMILES. Where only a bound is given, the exact number is not on record here.

Sequence of Voltage-dependent T-type calcium channel subunit alpha-1H (Homo sapiens) (O95180 whole entry): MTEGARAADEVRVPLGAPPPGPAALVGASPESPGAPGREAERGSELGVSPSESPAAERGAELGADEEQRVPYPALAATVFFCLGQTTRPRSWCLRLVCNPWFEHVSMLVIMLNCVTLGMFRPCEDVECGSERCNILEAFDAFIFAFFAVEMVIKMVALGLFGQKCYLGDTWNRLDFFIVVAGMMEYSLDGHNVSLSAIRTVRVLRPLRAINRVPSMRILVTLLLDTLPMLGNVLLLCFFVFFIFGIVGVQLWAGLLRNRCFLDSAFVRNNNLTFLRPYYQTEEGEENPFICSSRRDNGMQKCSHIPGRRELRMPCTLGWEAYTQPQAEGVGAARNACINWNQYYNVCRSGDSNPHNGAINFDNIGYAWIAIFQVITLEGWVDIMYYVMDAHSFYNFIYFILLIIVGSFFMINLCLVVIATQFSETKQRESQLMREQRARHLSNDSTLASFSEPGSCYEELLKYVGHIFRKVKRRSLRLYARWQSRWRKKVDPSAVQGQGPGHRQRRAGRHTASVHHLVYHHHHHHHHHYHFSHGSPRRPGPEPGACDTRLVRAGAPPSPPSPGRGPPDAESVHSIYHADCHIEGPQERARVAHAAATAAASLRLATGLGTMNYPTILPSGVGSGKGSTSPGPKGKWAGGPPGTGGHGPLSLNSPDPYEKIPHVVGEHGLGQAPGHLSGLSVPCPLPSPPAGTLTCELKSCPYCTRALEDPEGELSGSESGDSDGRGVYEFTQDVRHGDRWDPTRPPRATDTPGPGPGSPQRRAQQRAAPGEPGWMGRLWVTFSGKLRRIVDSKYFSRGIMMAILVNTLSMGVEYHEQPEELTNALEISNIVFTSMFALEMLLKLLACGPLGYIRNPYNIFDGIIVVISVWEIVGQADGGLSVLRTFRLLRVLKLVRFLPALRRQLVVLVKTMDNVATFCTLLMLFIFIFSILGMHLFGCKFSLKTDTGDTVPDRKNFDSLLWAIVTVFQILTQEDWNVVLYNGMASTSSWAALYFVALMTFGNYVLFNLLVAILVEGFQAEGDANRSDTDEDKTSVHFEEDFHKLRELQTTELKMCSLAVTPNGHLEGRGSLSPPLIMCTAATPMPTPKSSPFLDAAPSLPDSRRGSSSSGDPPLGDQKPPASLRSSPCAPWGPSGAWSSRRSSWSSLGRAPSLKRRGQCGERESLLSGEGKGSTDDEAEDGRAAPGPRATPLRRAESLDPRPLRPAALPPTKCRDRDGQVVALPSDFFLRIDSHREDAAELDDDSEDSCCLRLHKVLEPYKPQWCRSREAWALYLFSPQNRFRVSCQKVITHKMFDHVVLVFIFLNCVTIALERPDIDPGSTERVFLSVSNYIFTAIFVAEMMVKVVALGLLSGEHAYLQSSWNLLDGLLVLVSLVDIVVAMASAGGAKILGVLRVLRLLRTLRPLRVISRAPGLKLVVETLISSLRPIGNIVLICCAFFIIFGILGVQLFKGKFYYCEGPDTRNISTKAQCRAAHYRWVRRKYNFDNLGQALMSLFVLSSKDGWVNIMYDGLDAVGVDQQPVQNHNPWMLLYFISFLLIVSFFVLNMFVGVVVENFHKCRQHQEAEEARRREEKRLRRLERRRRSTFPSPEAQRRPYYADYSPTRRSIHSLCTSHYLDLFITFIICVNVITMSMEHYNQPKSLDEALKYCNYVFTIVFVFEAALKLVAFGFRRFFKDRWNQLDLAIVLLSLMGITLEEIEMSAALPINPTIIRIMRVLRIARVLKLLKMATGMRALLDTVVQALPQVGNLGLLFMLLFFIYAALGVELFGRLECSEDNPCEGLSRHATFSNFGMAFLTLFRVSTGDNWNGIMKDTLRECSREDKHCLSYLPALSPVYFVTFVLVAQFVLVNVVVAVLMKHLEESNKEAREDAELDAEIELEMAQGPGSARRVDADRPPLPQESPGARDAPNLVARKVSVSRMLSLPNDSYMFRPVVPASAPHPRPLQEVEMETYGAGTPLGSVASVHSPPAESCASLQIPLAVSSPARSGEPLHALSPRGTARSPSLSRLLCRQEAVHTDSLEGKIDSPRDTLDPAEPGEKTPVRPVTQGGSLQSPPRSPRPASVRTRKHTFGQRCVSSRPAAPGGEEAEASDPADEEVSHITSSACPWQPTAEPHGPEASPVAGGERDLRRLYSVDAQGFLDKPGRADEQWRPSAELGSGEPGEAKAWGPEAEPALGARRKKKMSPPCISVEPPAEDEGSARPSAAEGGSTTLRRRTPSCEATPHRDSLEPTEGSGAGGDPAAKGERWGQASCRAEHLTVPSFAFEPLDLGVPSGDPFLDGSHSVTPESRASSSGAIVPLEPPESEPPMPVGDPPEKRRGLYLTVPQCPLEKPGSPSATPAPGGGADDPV
T1 sequence (O43497 whole entry): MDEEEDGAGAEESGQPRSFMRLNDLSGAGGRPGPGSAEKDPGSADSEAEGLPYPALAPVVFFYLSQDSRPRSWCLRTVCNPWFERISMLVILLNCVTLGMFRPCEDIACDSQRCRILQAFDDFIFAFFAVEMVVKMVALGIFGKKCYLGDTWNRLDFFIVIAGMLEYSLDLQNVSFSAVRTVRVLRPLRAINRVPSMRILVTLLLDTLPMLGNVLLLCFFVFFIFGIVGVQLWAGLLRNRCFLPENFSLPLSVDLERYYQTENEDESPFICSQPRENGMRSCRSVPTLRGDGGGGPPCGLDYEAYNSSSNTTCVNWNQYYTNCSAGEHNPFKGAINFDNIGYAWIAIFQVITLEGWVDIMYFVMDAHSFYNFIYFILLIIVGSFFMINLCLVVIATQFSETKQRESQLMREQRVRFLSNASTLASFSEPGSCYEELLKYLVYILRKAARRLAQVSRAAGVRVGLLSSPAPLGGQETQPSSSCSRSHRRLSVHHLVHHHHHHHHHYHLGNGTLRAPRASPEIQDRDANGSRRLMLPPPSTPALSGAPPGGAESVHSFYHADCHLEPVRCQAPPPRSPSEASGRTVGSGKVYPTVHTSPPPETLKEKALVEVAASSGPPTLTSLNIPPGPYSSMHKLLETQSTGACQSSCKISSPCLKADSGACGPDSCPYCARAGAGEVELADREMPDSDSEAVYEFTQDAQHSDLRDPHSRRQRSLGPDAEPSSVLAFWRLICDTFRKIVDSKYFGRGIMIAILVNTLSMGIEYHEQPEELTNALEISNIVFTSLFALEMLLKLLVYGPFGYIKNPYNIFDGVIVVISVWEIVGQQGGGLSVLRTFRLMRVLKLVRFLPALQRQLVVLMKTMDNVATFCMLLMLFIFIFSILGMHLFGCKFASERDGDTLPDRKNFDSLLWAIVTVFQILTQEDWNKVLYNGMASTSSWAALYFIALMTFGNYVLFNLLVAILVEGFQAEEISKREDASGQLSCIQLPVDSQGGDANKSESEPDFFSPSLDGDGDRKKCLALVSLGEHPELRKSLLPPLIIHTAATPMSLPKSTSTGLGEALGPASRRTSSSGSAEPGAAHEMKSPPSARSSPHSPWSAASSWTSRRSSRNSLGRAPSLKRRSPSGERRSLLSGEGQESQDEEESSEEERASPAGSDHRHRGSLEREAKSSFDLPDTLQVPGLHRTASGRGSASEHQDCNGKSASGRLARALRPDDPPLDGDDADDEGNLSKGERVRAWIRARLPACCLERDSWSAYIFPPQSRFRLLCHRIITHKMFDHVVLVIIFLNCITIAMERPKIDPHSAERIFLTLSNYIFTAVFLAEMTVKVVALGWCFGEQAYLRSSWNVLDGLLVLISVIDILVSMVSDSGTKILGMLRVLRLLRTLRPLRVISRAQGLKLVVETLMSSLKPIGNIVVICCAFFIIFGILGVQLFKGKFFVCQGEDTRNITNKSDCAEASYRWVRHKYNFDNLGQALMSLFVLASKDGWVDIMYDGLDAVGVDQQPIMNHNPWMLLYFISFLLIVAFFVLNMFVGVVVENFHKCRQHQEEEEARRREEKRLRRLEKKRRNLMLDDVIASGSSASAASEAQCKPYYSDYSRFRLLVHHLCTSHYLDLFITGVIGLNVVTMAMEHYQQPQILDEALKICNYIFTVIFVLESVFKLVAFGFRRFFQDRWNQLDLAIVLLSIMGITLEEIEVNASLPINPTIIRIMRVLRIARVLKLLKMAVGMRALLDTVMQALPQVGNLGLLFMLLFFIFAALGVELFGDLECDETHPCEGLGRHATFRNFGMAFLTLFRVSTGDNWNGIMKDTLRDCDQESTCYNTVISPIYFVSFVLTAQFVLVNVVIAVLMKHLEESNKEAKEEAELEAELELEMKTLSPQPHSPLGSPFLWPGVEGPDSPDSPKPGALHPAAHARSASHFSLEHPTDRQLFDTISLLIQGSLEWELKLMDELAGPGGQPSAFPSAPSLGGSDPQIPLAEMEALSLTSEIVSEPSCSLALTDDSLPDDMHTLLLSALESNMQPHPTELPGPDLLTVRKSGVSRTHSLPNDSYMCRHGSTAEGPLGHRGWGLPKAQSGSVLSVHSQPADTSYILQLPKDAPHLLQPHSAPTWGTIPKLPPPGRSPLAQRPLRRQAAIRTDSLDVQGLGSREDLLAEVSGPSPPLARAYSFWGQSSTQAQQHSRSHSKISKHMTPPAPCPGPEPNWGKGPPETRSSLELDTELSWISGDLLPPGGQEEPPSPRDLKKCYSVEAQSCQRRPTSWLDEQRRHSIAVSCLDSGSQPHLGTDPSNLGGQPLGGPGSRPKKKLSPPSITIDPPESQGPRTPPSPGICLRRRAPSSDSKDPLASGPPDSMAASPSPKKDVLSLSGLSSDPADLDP

`O=C(CCCCN1CCN(Cc2ccc(Cl)c(Cl)c2)CC1)Nc1ccccc1Cl`: the inhibition turned out to be 91% in experiment [1] and 55.9% in experiment [3]. For the same compound, the IC50 in experiment [2] stood at 1010 nM.
Taken in the same sequence, the figures for `O=C(CCCN1CCN(Cc2ccccc2)CC1)Nc1ccc(Cl)cc1` were 78%, 30.8% and 3520 nM.
Consider `O=C(CCCN1CCN(Cc2c(F)cccc2Cl)CC1)Nc1ccc(Cl)cc1`, for which the inhibition in experiment [1] was found to be 72.8%; in experiment [3] it was 39.8%. The IC50 in experiment [2] came to 3270 nM.
Taken in the same sequence, the figures for `COc1ccccc1N1CCN(CCCC(=O)Nc2ccc(Cl)cc2)CC1` were 84.3%, 51.8% and 2610 nM.
Taken in the same sequence, the figures for `COc1ccccc1N1CCN(CCCC(=O)Nc2ccc(Cl)cc2Cl)CC1` were 79.1%, 42.7% and 3340 nM.
For `O=C(CCCN1CCN(c2cccc(Cl)c2)CC1)Nc1ccc(Cl)cc1Cl`, in that order: 95.4%, 38.1% and 1010 nM.
Regarding `O=C(CN1CCN(C(=O)CCCCN2CCN(c3ccccc3)CC2)CC1)Nc1cccc(C(F)(F)F)c1`, the inhibition in experiment [4] was found to be 53%.
Turning to `O=C(CCCN1CCN(Cc2ccc(Cl)cc2)CC1)Nc1ccc(Cl)cc1Cl`, the figures for the inhibition in experiment [1] and in experiment [3] were 91.1% and 61.3%, respectively. For the same compound, in experiment [2], the IC50 was 280 nM.
For `O=C(CCCN1CCN(Cc2cccc(Cl)c2)CC1)Nc1ccc(Cl)cc1Cl`, in that order: 87.3%, 50.8% and 1480 nM.
Regarding `O=C(CCCN1CCN(Cc2ccccc2)CC1)Nc1ccc(Cl)cc1Cl`, the inhibition came to 79.3% in experiment [1] and 44.9% in experiment [3]. Also, in experiment [2], the half-inhibitory concentration (IC50) turned out to be 3140 nM.
Taken in the same sequence, the figures for `O=C(CCCCN1CCN(Cc2cccc(Cl)c2)CC1)N1CCN(c2ccccc2F)CC1` were 87.1%, 48.8% and 2440 nM.
Consider `CN1CCN(CCCCC(=O)N2CCN(CC(=O)Nc3cccc(Cl)c3)CC2)CC1`, for which the inhibition in experiment [4] was less than 1%.
As to `O=C(CCCN1CCN(c2ccc(F)cc2)CC1)Nc1ccc(Cl)cc1`, the inhibition in experiment [1] came out at 76.1%; in experiment [3], 32.5%. Besides, the IC50 in experiment [2] amounted to 3490 nM.
For `O=C(CCCCN1CCN(Cc2ccc(Cl)cc2)CC1)N1CCN(c2ccccc2F)CC1`, in that order: 89.7%, 48.3% and 1810 nM.
Taken in the same sequence, the figures for `O=C(CCCN1CCN(c2ccccc2Cl)CC1)Nc1ccc(Cl)cc1` were 60.5%, 37.3% and 6010 nM.
`O=C(CCCN1CCN(Cc2ccc3c(c2)OCO3)CC1)Nc1ccc(Cl)cc1Cl`: the inhibition in experiment [1] was determined as 88.1%; in experiment [3], 49.8%. In addition, the IC50 in experiment [2] was found to be 1670 nM.
For `O=C(CCCN1CCN(c2ccccc2)CC1)Nc1ccc(Cl)cc1Cl`, in that order: 76.2%, 38.5% and 4210 nM.
Taken in the same sequence, the figures for `O=C(CCCN1CCN(c2ccccc2F)CC1)Nc1ccc(Cl)cc1` were 79.2%, 36.1% and 3630 nM.
Taken in the same sequence, the figures for `O=C(CCCCN1CCN(c2cccc(Cl)c2)CC1)Nc1ccccc1Cl` were 93.2%, 54% and 1910 nM.
As for `O=C(CCCN1CCN(c2ccc(Cl)cc2)CC1)Nc1ccc(Cl)cc1`, the inhibition is 94.6% in experiment [1] and 48.3% in experiment [3]. Besides, the 50% inhibitory concentration (IC50) in experiment [2] amounted to 2640 nM.
Taken in the same sequence, the figures for `COc1cccc(N2CCN(CCCC(=O)Nc3ccc(Cl)cc3Cl)CC2)c1` were 80.3%, 44.2% and 3810 nM.
For `O=C(CCCN1CCN(Cc2ccc(Cl)cc2)CC1)Nc1ccc(Cl)cc1`, in that order: 92.6%, 33.6% and 370 nM.
Turning to `CCN1CCN(CCCCC(=O)N2CCN(CC(=O)Nc3cccc(C(F)(F)F)c3)CC2)CC1`, the inhibition in experiment [4] was found to be 23.6%.
In the case of `O=C(CCCN1CCN(Cc2cccc(Cl)c2)CC1)Nc1ccc(Cl)cc1`, the figures for the inhibition in experiment [1] and in experiment [3] were 92.4% and 38.3%, respectively. For the same compound, the IC50 in experiment [2] came out at 1800 nM.
For `O=C(CCCN1CCN(Cc2ccc3c(c2)OCO3)CC1)Nc1ccc(Cl)cc1`, in that order: 81.9%, 33.4% and 2730 nM.
Consider `COc1cccc(N2CCN(CCCC(=O)Nc3ccc(Cl)cc3)CC2)c1`, for which the values for the inhibition in experiment [1] and in experiment [3] were 84.1% and 40.6%, respectively. In addition, the IC50 in experiment [2] was 2780 nM.
`O=C(CCCCN1CCN(Cc2ccc(Cl)c(Cl)c2)CC1)N1CCN(c2ccccc2)CC1`: the figures for the inhibition in experiment [1] and in experiment [3] were 73.8% and 56.2%, respectively. The IC50 in experiment [2] is 2910 nM.
Taken in the same sequence, the figures for `O=C(CCCN1CCN(Cc2ccc(Cl)c(Cl)c2)CC1)Nc1ccc(Cl)cc1Cl` were 94.4%, 47.6% and 750 nM.
Consider `O=C(CCCCN1CCN(Cc2ccc(Cl)cc2)CC1)N1CCN(c2ccccc2)CC1`, for which the inhibition in experiment [1] stood at 79.7%; in experiment [3] it was 50.4%. The IC50 in experiment [2] is 3400 nM.
Consider `O=C(CCCN1CCN(c2ccccc2F)CC1)Nc1ccc(Cl)cc1Cl`, for which the inhibition in experiment [3] stood at 27.4%.
On the same count and under the same terms, then `O=C(CCN1CCN(c2ccc(F)cc2)CC1)Nc1ccc(F)cc1F`, with 29.7%.
For the compound `O=C(CN1CCN(C(=O)CCCCN2CCN(c3ccccc3)CC2)CC1)Nc1cccc(Cl)c1`, in experiment [4], the inhibition amounted to 75.3%.
Regarding `O=C(CCCN1CCN(Cc2c(F)cccc2Cl)CC1)Nc1cc(Cl)c(Cl)c(Cl)c1`, the inhibition in experiment [3] came to 35.1%.
With `CN1CCN(CCCCC(=O)N2CCN(CC(=O)Nc3cccc(C(F)(F)F)c3)CC2)CC1`, the inhibition in experiment [4] was less than 1%.
As for `O=C(CCN1CCN(c2ccccc2F)CC1)Nc1ccc(F)cc1F`, the inhibition in experiment [3] is 30.3%.
Same read-out and setting: then `O=C(CCCN1CCN(Cc2ccc(Cl)cc2)CC1)Nc1ccc(F)cc1F`, with 48%; and `O=C(CCN1CCN(c2ccccc2Cl)CC1)Nc1ccc(F)cc1F`, with 28.4%.
As to `O=C(CCN1CCN(Cc2ccccc2)CC1)Nc1ccc(F)cc1F`, the inhibition in experiment [3] amounted to 21.1%.
In the case of `O=C(CCCN1CCN(Cc2c(F)cccc2Cl)CC1)Nc1ccc(Cl)cc1Cl`, the inhibition in experiment [1] was 89.6%; in experiment [3], 49.6%. Also, the IC50 in experiment [2] amounted to 2400 nM.
Taken in the same sequence, the figures for `O=C(CCCN1CCN(c2ccccc2)CC1)Nc1ccc(Cl)cc1` were 75.1%, 30.4% and 4470 nM.
For `O=C(CCCN1CCN(Cc2cccc(Cl)c2)CC1)Nc1ccc(F)cc1F`, in experiment [3], the inhibition came out at 30.2%.
Still for that read-out and setting: next, `COc1ccccc1N1CCN(CCC(=O)Nc2ccc(F)cc2F)CC1`: 37.1%.
Take `CCN1CCN(CCCCC(=O)N2CCN(CC(=O)Nc3cccc(Cl)c3)CC2)CC1`: in experiment [4], the inhibition worked out at 71.6%.
